Test results as given in PMC12065821 (Scientific Reports, 2025).
Where a SMILES comes first, the peptide text is derived from it. Bridges are numbered along the chain shown (N, C = ends). [ ]: non-standard residue; d: D form. The star is where a group is joined. Heptanoyl(6-Me) = CC(C)CCCCC(=O)*; Dab = NCC[C@H](N)C(=O)O

Tests used:
[1] = PK-TD model, PK component; format: in vivo; settings: rats, single i.p. CMS-E2 40 mg/kg CBA, one-compartment PK-TD model, mean ± SD
Procedure, shortened: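 Plasma prodrug and formed colistin/colistin B concentrations after i.p. dosing were fitted by a compartmental model. The final model used one compartment each for prodrug and formed drug, a conversion rate constant, and linear first-order total clearance from both. Fit was judged by R², AIC, BIC and visual inspection. Estimates are mean ± SD.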

[2] = test system: rats; assay: Regression of kidney colistin/colistin B concentrations against CR, BUN, SQS; format: in vivo; settings: 95% CI
[3] = Plasma PK of CMS/CMS-E2 and formed colistin/colistin B; format: in vivo, rats; settings: rat plasma, LC-MS/MS, NCA, mean ± SD
Procedure, shortened: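 Male Sprague-Dawley rats were dosed once i.p. in saline, and serial jugular-vein blood was taken before and after dosing. Blood was heparinised (1%), spun at 4,982 × g for 10 min at 4 °C, and plasma stored at −70 °C. Plasma (40 µL) went through WCX solid-phase extraction with polymyxin B1 internal standard, then LC-MS/MS. Prodrug was total (acid-hydrolysed) minus free analyte. […] Values are mean ± SD, compared by Wilcoxon rank sum.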

[4] = Kidney PK of CMS/CMS-E2 and formed colistin/colistin B; format: in vivo, rats; settings: for Kp: kidney (cortex) / plasma, colistin/colistin B; for Tmax formed colistin/colistin B in kidneys / Cmax formed colistin/colistin B in kidneys: rat kidney cortex, LC-MS/MS; for Tmax formed colistin/colistin B in kidneys: NCA; for Cmax formed colistin/colistin B in kidneys: mean ± SD
Procedure, shortened: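 Male Sprague-Dawley rats (300 ± 15 g) got one i.p. dose in saline. At each sampling time rats were anaesthetised with tiletamine-zolazepam (40 mg/kg) and killed, and the left kidney was frozen at −70 °C. Kidney cortex was homogenised in saline (1:10 m/v, 1% BSA). Samples went through WCX solid-phase extraction with polymyxin B1 internal standard, then LC-MS/MS. Prodrug was calculated as total (after […] sulfuric acid hydrolysis) minus free colistin/colistin B. Parameters came from non-compartmental analysis.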

[5] = cited from earlier work
[6] = cited from earlier work; remark: listed apart in the source
[7] = single i.p. CMS or CMS-E2 20 mg/kg CBA
[8] = single i.p. CMS-E2 40 mg/kg CBA

- CLcolistin/colistin B (total body clearance) [1]: 1.89 ± 0.809 mL/min/kg
- regression coefficient between kidney concentration and SQS ([2]; ordered logistic regression): 0.03
- regression coefficient between kidney concentration and contemporaneous BUN ([2]; simple linear regression): 0.08
- regression coefficient between kidney concentration and contemporaneous CR ([2]; simple linear regression): 1.58
- AUC0-inf formed colistin/colistin B in plasma [3, 7]: 4140 ± 1260 ng·h/mL
- Cmax formed colistin/colistin B in plasma [3, 7]: 1140 ± 217 ng/mL
- Tmax formed colistin/colistin B in plasma [3, 7]: 1.67 ± 0.471 h
- t1/2 formed colistin/colistin B in plasma [3, 7]: 1.22 ± 0.313 h
- AUC0-inf formed colistin/colistin B in plasma [3, 8]: 35500 ± 23900 ng·h/mL
- Cmax formed colistin/colistin B in plasma [3, 8]: 7080 ± 2770 ng/mL
- Tmax formed colistin/colistin B in plasma [3, 8]: 4.71 ± 0.881 h
- t1/2 formed colistin/colistin B in plasma [3, 8]: 2.13 ± 0.827 h
- Kp ([4]; male, Sprague-Dawley, rat, ip, 20 mg/kg CBA, Kidney/plasma ratio of AUC0-inf, rats, single i.p. CMS or CMS-E2 20 mg/kg CBA): 19.7
- Kp ([4]; male, Sprague-Dawley, rat, ip, 40 mg/kg CBA, Kidney/plasma ratio of AUC0-inf, rats, single i.p. CMS-E2 40 mg/kg CBA): 39.6
- Kp ([4]; male, Sprague-Dawley, rat, ip, 40 mg/kg CBA, Kidney/plasma ratio of Cmax, rats, single i.p. CMS-E2 40 mg/kg CBA): 20.1
- tissue level at time at 8 h ([4]; male, Sprague-Dawley, rat, kidney cortex, ip, 20 mg/kg CBA, SD): 4860 ± 2360 ng/g
- tissue level at time at 24 h ([4]; male, Sprague-Dawley, rat, kidney cortex, ip, 40 mg/kg CBA, SD): 11500 ± 1740 ng/g
- Tmax formed colistin/colistin B in kidneys [4, 7]: 4 h
- Cmax formed colistin/colistin B in kidneys ([4]; single i.p. CMS or CMS-E2 20 mg/kg CBA, SD): 17.6 ± 6.79 µg/g
- Tmax formed colistin/colistin B in kidneys [4, 8]: 10 h
- Cmax formed colistin/colistin B in kidneys ([4]; single i.p. CMS-E2 40 mg/kg CBA, SD): 148 ± 32.8 µg/g
- Kidney/plasma ratio of Cmax, colistin/colistin B ([4]; rats, single i.p. CMS or CMS-E2 20 mg/kg CBA): 15.4
SMILES: CC(C)CCCCC(=O)N[C@@H](CCN)C(=O)N[C@H](C(=O)N[C@@H](CCN)C(=O)N[C@H]1CCNC(=O)[C@H]([C@@H](C)O)NC(=O)[C@H](CCN)NC(=O)[C@H](CCN)NC(=O)[C@H](CC(C)C)NC(=O)[C@@H](CC(C)C)NC(=O)[C@H](CCN)NC1=O)[C@@H](C)O [colistin B] ({Heptanoyl(6-Me)}-[Dab]T[Dab][Dab][Dab][dL]L[Dab][Dab]T; lactam 4-C)
- clearance after the colistin sulfate [5]: 5.2 ± 0.4 mL/min/kg
- clearance relative to colistin [5]: almost half
- clearance when administered as a single component [5]: 3.05 ± 0.62 mL/min/kg
- plasma protein binding [6]: 41.7 ± 12.4%
